Screening data from PubChem.
TRPC6 inhibitor: mouse TRPC6 channel inhibitors, primary screen, cell-based, HEK293, membrane potential dye. 310,000 tested, 1.1% active. B-score at 10 µM. ACh-evoked depolarization; active compounds read low;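 active means B-score under library mean minus 3 SD, initial fluorescence not abnormally high, positive integrated signal ratio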;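 further: B-score derived from integrated fluorescence ratio over the kinetic read; more negative B-score means stronger inhibition of depolarization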
Target sequence (Q61143 whole entry, looked up): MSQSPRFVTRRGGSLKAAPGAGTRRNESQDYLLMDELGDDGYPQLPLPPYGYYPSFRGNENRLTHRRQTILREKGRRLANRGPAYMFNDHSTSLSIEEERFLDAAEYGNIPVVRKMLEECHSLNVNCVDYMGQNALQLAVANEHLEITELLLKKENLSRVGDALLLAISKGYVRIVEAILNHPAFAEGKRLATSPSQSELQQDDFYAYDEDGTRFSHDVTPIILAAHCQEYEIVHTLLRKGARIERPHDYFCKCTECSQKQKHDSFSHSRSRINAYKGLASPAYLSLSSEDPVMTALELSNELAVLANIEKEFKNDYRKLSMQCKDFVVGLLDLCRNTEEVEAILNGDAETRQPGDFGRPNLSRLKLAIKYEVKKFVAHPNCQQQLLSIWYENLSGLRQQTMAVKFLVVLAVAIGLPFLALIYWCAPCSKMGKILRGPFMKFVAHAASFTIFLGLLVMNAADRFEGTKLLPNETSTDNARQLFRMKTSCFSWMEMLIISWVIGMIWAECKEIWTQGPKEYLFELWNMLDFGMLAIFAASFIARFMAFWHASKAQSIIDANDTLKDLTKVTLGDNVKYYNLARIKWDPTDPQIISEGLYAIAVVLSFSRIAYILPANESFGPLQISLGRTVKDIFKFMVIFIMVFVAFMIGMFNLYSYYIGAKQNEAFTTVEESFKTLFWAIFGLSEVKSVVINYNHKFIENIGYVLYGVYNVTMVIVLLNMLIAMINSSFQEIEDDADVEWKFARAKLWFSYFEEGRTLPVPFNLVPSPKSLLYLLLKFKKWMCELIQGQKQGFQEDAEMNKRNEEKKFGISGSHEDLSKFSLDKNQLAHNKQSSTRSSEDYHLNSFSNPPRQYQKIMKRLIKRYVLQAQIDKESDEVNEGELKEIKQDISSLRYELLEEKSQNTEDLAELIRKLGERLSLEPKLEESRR
TRPC4 potent: positive allosteric modulators of TRPC4, primary screen, cell-based, mouse TRPC4beta, HEK293 mu-opioid, Fluo-4 calcium; B-score at 10 µM; DAMGO EC20, Fluo-4 Ca2+ flux; active compounds read high; 310,000 tested, 0.42% active;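 active means B-score of calcium response area above 5 SD of library B-scores, with initial fluorescence ratio within 5 SD of library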
TRPC6 act: mouse TRPC6 channel activators, primary screen, cell-based, HEK293, membrane potential dye; AID 2550, 2010; B-score at 10 µM; 310,000 tested, 0.13% active; HEK293-TRPC6 membrane potential dye fluorescence; active compounds read high;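 active means B-score of the integrated fluorescence ratio above library mean plus 3 SD, and starting fluorescence ratio within library mean plus 5 SD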;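 further: higher score means more depolarization so channel activation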
TRPC4 agonist: activators of mouse TRPC4 channel, primary screen, Fluo4 calcium, HEK293 TRPC4beta/mu-opioid cells | 310,000 tested, 0.49% active | B-score at 10 µM | AID 2237, 2010 | Fluo4 calcium fluorescence; active compounds read high | Short transient receptor potential channel 4 (Mus musculus), Q9QUQ5;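 active means B-score above 5 SD of library B-scores, and initial fluorescence ratio not above library mean plus 5 SD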;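 further: positive B-score marks a calcium rise read as TRPC4 activation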
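Material: TRPC4beta and mu-opioid receptor HEK293 stable cells | Incubation: 45 min room-temperature Fluo4 loading, 110 s read | Detection: Kinetic Fluo4 calcium fluorescence | Measure: Integrated baseline-normalised fluorescence ratio, converted to per-well B score | Benchmarks: Low control buffer alone, high control maximal DAMGO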
TRPC4 block: inhibitors of mouse TRPC4 channel, primary screen, Fluo4 calcium, HEK293 TRPC4beta/mu-opioid cells | Short transient receptor potential channel 4 (Mus musculus), Q9QUQ5 | 300,000 tested, 0.39% active | AID 2247, 2010 | B-score at 10 µM | DAMGO-evoked Fluo4 calcium flux; active compounds read low;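 active means B-score over 3 SD under the library average, no early fluorescence shift, positive overall ratio signal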
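test system = HEK293 cells with stable TRPC4beta plus mu-opioid receptor expression | detection = Fluo4 Ca2+ flux fluorescence | read-out = integrated fluorescence ratio relative to baseline, converted to per-well B score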
A number is an active result; i = inactive. This is a sample that favours compounds with a hit; in the whole collection about 2.3% have one here.

SMILES	TRPC6 inhibitor	TRPC4 potent	TRPC6 act	TRPC4 agonist	TRPC4 block
COc1ccc(-c2nsc3c(N4CCCCC4C)ncnc23)cc1 (centres undefined)	i	11	i	i	i
CN(C)CCC1Sc2ccccc2Oc2ccccc21 (centres undefined)	i	i	i	i	-6
CCN(CC)CCCN1CC(O)=C(c2nc3ccccc3s2)C1=N	i	12	i	i	i
Oc1cccc(C2c3[nH]c4ccccc4c3CCN2Cc2ccoc2)c1 (centres undefined)	i	i	i	i	i
CC(C)Cc1ccc(CN2CCCC(NC(=O)CCN3CCCO3)C2)cc1 (centres undefined)	i	i	i	i	i
CCOc1c(Br)cc(CNC2CCCCCCC2)cc1OC	i	i	i	i	-6
CCCCSCCCNC(=O)c1ccc2c(c1)N(CC)C(=O)c1ccccc1S2=O (centres undefined)	i	i	i	i	i
COCC1CCN(Cc2cn(-c3ccccc3F)nc2-c2cc(C)sc2C)CC1	i	i	i	96	i
COc1ccccc1Nc1nc(NCCO)c2ccccc2n1	i	i	i	i	i
OCCN1CCN(C2CCC(c3ccc(F)cc3)c3ccc(F)cc32)CC1 (centres undefined)	i	13	i	i	i
CCOC(=O)CN1N=C(/C=C/c2ccccc2)CCC1=O	i	i	i	i	i
CCN1CCN(C(=O)/C(=C/c2cccs2)NC(=O)c2ccc(C)c(C)c2)CC1	i	i	i	i	i
CCCN1CCN(C(c2cc3cc4c(cc3[nH]c2=O)OCO4)c2nnnn2C(C)(C)C)CC1 (centres undefined)	i	i	i	i	i
Cc1ccc(/C=C/c2onc(C)c2S(=O)(=O)N2CCC(C(=O)NC(C)(C)C)CC2)cc1	i	i	i	i	i
Cc1ccc(CN(C(=O)c2cc(=O)c3cc(C)cc(C)c3o2)C2CCS(=O)(=O)C2)cc1 (centres undefined)	i	i	i	i	i
O=[N+]([O-])c1ccc(SCCc2ccccn2)cc1	i	14	i	i	i
Cn1cnc([N+](=O)[O-])c1Sc1ccc(Br)cc1	i	i	i	i	i
CCOC(=O)c1cnc2c(ccc3ccccc32)c1NCCO	i	i	i	i	i
CCOc1ccc(CSC2=NCCN2)cc1[N+](=O)[O-]	i	11	i	i	i
COc1ccc(-n2c3c(cc(C(=O)NCc4ccco4)c2=O)C(=O)CC(C)(C)C3)cc1	i	i	i	i	-7
Cn1c(-c2ccccc2)cnc1NCc1ccc(F)cc1	i	i	i	i	-7
Cc1cc(C)c(C(=O)c2ccc(C(=O)N3CCCCC3)cc2)c(C)c1	i	16	i	i	i
COc1cc(C2c3c(-c4ccccc4)n[nH]c3C(=O)N2c2ccccc2)ccc1O (centres undefined)	i	14	i	i	i
O=S(=O)(c1ccccc1)c1nnn2c1nc(NC1CCN(Cc3ccccc3)CC1)c1ccccc12	i	i	i	i	i
Cc1ccccc1C(=O)Nc1cc(S(=O)(=O)N2CCCCC2)ccc1N1CCN(C)CC1	i	11	i	i	i
SMILES	TRPC6 inhibitor	TRPC4 potent	TRPC6 act	TRPC4 agonist	TRPC4 block
COc1ccccc1NC(=O)C(C)OC(=O)CCSc1ccc(F)cc1 (centres undefined)	i	i	i	i	i
COc1ccccc1CNCC(=O)Nc1ccc(C#N)cc1	i	i	i	i	i
CCC(C)NC(=O)C1(O)c2cc(Br)ccc2NC(=O)N1c1cccc(OC)c1 (centres undefined)	i	i	i	i	i
COc1cc(NC(=O)CCN2CCN(CCO)CC2)cc(OC)c1	i	i	i	45	i
CCOC(=O)C1=C(N)OC2=C(C(=O)CC(C)(C)C2)C1c1ccc(CC)s1 (centres undefined)	i	16	i	i	i
CC(C(=O)Nc1cc(Cl)cc(Cl)c1)N1CCCC1 (centres undefined)	i	i	i	i	i
O=C(COc1ccc(Br)cc1CNC1CCCC1)Nc1ccccc1	i	i	i	62	i
O=C(O)C1=C[C@@H](C2CCCCC2)C[C@@H](OCc2ccc(CO)cc2)O1	i	i	i	i	i
COc1ccc(NC(=O)c2ccccc2Oc2ccccc2)cc1	i	i	i	i	i
CCn1nc(C)c(CN2CCCC(CO)(Cc3cccc(Cl)c3)C2)c1C (centres undefined)	i	i	i	i	-6
Cc1cc(C)nc(/N=C(\N)Nc2ccc(OCc3ccccc3)cc2)n1	i	i	i	61	i
